The test system of assay [1] is Gallus gallus. Nature of the assay: Reduction in vasomotor depression in chicken after single intravenous bolus injection. Format: functional. The method, boiled down:
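Avian vasodepressor assay in conscious chickens (Coon method per U.S. Pharmacopeia, modified by Munsick et al.). Four-point Schild design against the U.S.P. posterior pituitary reference standard; results in units/mg on anhydrous weight.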

Assay [2] has as its system Rattus norvegicus. Description: Antidiuretic effect in Brattleboro rat assessed as maximal depressions of urine flow after single intravenous bolus injection. Type of assay: functional.
The species entered for assay [3] is Rattus norvegicus. Description: Induction in uterus contraction in isolated rat uterine horns in vitro.
Assay [4] relates to Rattus norvegicus. Nature of the assay: Induction in blood pressure in rat after single intravenous bolus injection. Format: functional. The method, boiled down:
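Pressor assay in anesthetized male rats following the U.S. Pharmacopeia procedure. Specific activity obtained by the Schild four-point design against the U.S.P. posterior pituitary reference standard; results in units/mg on anhydrous peptide weight.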

Assay [5] relates to Rattus norvegicus. Description: Decrease in glomerular filtration rate in Sprague-Dawley rat at 1.6 x 10^-11 mol, single intravenous bolus injection. Format: functional, organism-based. The note with it: in the assay text read “1.6 x 10^-12 mol” for “1.6 x 10^-11 mol”. Summed up:
(§1)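 Renal clearance in six male Sprague-Dawley rats, 250–275 g, under Inactin (10 mg/100 g ip), hydrated to 8% body weight with 2% ethanol/0.5% glucose. Infusion of 3% inulin, 1% mannitol, 0.6% NaCl, 2% alcohol at about 10 mL/h; 60 min equilibration; body temperature 37 °C. Urine volume determined gravimetrically, GFR from inulin (anthrone method), Na/K by flame photometry.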

Assay [6] concerns Rattus norvegicus. Description: Induction in blood pressure in rat at 1.6 x 10^-12 mol, single intravenous bolus injection. Type of assay: functional, organism-based. The method, boiled down: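 Hydrated, Inactin-anesthetized male Sprague-Dawley rats with carotid artery cannulated; arterial pressure recorded on a physiograph after a single intravenous bolus of 1.6×10^-12 mol (21 microunits).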

The subject of assay [7] is Rattus norvegicus. Nature of the assay: Reduction in urine flow in Sprague-Dawley rat at 1.6 x 10^-11 mol, single intravenous bolus injection. Type of assay: functional, organism-based. As to conditions: in the assay text read “1.6 x 10^-12 mol” for “1.6 x 10^-11 mol”. Summed up: as §1
The test system of assay [8] is Rattus norvegicus. Nature of the assay: Reduction in fractional excretion of sodium in Sprague-Dawley rat at 1.6 x 10^-11 mol, single intravenous bolus injection. Type of assay: functional, organism-based. As to conditions: in the assay text read “1.6 x 10^-12 mol” for “1.6 x 10^-11 mol”. The method, boiled down:
as §1

For assay [9], the system named is Rattus norvegicus. Nature of the assay: Increase in urine osmolality in Sprague-Dawley rat measured per liter at 1.6 x 10^-12 mol, single intravenous bolus injection (reference value: 200 mosm).
The subject of assay [10] is Rattus norvegicus. Nature of the assay: Reduction in urine flow in Sprague-Dawley rat at 4.2 x 10^-11 mol, single intravenous bolus injection. Type of assay: functional, organism-based. The method, boiled down: (§2)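 Six male Sprague-Dawley rats (250–275 g), Inactin 10 mg/100 g i.p., hydrated to 8% body weight; carotid, jugular and bladder cannulated, 37 °C. Inulin/mannitol/NaCl infusion (300 mosm) ~10 mL/h, 60 min equilibration. Blood pressure from the carotid; urine volume weighed, four postinjection samples; GFR from inulin (anthrone); sodium by flame photometry.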

Assay [11] has as its system Rattus norvegicus. Description: Increase in urine osmolality in Sprague-Dawley rat measured per liter at 4.2 x 10^-11 mol, single intravenous bolus injection (reference value: 200 mosm). Format: functional.
Assay [12] has as its system Rattus norvegicus. Description: Decrease in glomerular filtration rate in Sprague-Dawley rat at 1.6 x 10^-12 mol, single intravenous bolus injection.
Assay [13] concerns Rattus norvegicus. Description: Induction in blood pressure in rat at 4.2 x 10^-11 mol, single intravenous bolus injection. Format: functional, organism-based. Summed up: as §2
Assay [14] has as its system Rattus norvegicus. Description: Reduction in fractional excretion of sodium in Sprague-Dawley rat at 4.2 x 10^-11 mol, single intravenous bolus injection. Type of assay: functional, organism-based. The method, boiled down: as §2

Activity calls are given as the source filed them. The rule behind the calls is not given here. Bridge positions count the residues as written; N and C are the ends. Square brackets hold non-standard residues; d marks the D form. Peptide text beside a SMILES is read from it. ΔPro = O=C(O)[C@@H]1C=CCN1; Mpa = O=C(O)CCS

For the compound `N=C(N)NCCC[C@H](NC(=O)[C@@H]1C=CCN1C(=O)[C@@H]1CSSCCC(=O)N[C@@H](Cc2ccc(O)cc2)C(=O)N[C@@H](Cc2ccccc2)C(=O)N[C@@H](CCC(N)=O)C(=O)N[C@@H](CC(N)=O)C(=O)N1)C(=O)NCC(N)=O`, the Activity in assay [1] was 345 U/mg; in [2], 4134 U/mg; in assay [3], 69 U/mg; in assay [4], 240 U/mg.

As to `N=C(N)NCCCC(NC(=O)[C@@H]1CCCN1C(=O)[C@@H]1CSSCCC(=O)N[C@@H](Cc2ccc(O)cc2)C(=O)N[C@@H](Cc2ccccc2)C(=O)N[C@@H](CCC(N)=O)C(=O)N[C@@H](CC(N)=O)C(=O)N1)C(=O)NCC(N)=O` (single isomer, unassigned) [DESMOPRESSIN], the Activity in assay [1] was found to be 160 U/mg; in assay [2], 1400 U/mg; in assay [3], 29 U/mg; in assay [4] it was 395 U/mg.

For the compound `N=C(N)NCCC[C@H](NC(=O)[C@@H]1C=CCN1C(=O)[C@@H]1CSSCCC(=O)N[C@@H](Cc2ccccc2)C(=O)N[C@@H](Cc2ccccc2)C(=O)N[C@@H](CCC(N)=O)C(=O)N[C@@H](CC(N)=O)C(=O)N1)C(=O)NCC(N)=O` ([Mpa]FFQNC[ΔPro]RG-NH2; disulfide 1-6), the inhibition entry in assay [5], in [7] and in assay [8] was “Active” each time. Moreover, the outcome in [6] was inactive. For the same compound, the Activity in [1] was found to be 2.9 U/mg; in assay [2] it was 13000 U/mg; in [3], 6 U/mg; in assay [9], 700 milliosmole.

With `N=C(N)NCCC[C@H](NC(=O)[C@@H]1CCCN1C(=O)[C@@H]1CSSCCC(=O)N[C@@H](Cc2ccccc2)C(=O)N[C@@H](Cc2ccccc2)C(=O)N[C@@H](CCC(N)=O)C(=O)N[C@@H](CC(N)=O)C(=O)N1)C(=O)NCC(N)=O` ([Mpa]FFQNCPRG-NH2; disulfide 1-6), the Activity is on record as <1 U/mg in assay [1], 810 U/mg in [2], 0.3 U/mg in assay [3] and 29 U/mg in [4].

As to `N=C(N)NCCC[C@H](NC(=O)[C@@H]1CCCN1C(=O)[C@@H]1CSSC[C@H](N)C(=O)N[C@@H](Cc2ccc(O)cc2)C(=O)N[C@@H](Cc2ccccc2)C(=O)N[C@@H](CCC(N)=O)C(=O)N[C@@H](CC(N)=O)C(=O)N1)C(=O)NCC(N)=O` [VASOPRESSIN], the inhibition entry in assay [10], in [12] and in [14] was “Active” in each case. For the same compound, the Activity in assay [11] is 700 milliosmole; in assay [1] it was 100 U/mg; in assay [2] it was 503 U/mg; in assay [3] it was 12 U/mg; in [4], 487 U/mg. Further, the result in assay [13] was Active.

Values taken from ChEMBL document CHEMBL3244069, “Synthesis and biological activities of arginine-vasopressin analogues designed from a conformation-activity approach” (1979).
